{"source": "ChEMBL document CHEMBL3046036", "about": "“Bioactivity of the fungal metabolite (8R,16R)-(-)-pyrenophorin on graminaceous plants” (J Agric Food Chem, 2005)", "key": {"Avena fatua [1]": {"system": "Avena fatua", "experiment": "Inhibition of Avena fatua seed germination at 20 degC at 640 uM (reference value: 0%)", "format": "functional"}, "Hordeum vulgare [2]": {"system": "Hordeum vulgare", "experiment": "Inhibition of Hordeum vulgare (barley) seed germination at 20 degC at 640 uM (reference value: 0%)", "format": "functional"}, "Hordeum vulgare [3]": {"system": "Hordeum vulgare", "experiment": "Inhibition of Hordeum vulgare (barley) seed germination at 20 degC at 90 uM (reference value: 0%)", "format": "functional"}, "Triticum aestivum [4]": {"system": "Triticum aestivum", "experiment": "Inhibition of Triticum aestivum (wheat) seed germination at 20 degC at 90 uM (reference value: 0%)", "format": "functional"}, "Avena sativa [5]": {"system": "Avena sativa", "experiment": "Inhibition of Avena sativa seed germination at 20 degC at 60 uM (reference value: 0%)", "format": "functional"}, "Avena fatua [6]": {"system": "Avena fatua", "experiment": "Effect on chlorophyll content in Avena fatua assessed as chlorophyll dissipation rate at 20 degC and […] at 320 uM relative to control", "format": "ADME, organism-based", "details": "in vivo", "how_it_was_run": "(§1)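 Leaf sections were treated with 320 µM metabolite and incubated in the dark at 20 °C, with 16 tubes per treatment. Every 12 h, segments from one tube were split into four tubes and extracted in DMSO at 65 °C for 30 min. Extracts were read at A665, tissue was dried at 105 °C and weighed, and chlorophyll was expressed as A665 per g dry weight.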"}, "Avena sterilis [7]": {"system": "Avena sterilis", "experiment": "Inhibition of Avena sterilis seed germination at 20 degC at 100 uM (reference value: 0%)", "format": "functional"}, "Avena sterilis [8]": {"system": "Avena sterilis", "experiment": "Inhibition of Avena sterilis seed germination at 20 degC at 90 uM (reference value: 0%)", "format": "functional"}, "Avena sativa [9]": {"system": "Avena sativa", "experiment": "Inhibition of Avena sativa seed germination at 20 degC at 70 uM (reference value: 0%)", "format": "functional"}, "Avena sativa [10]": {"system": "Avena sativa", "experiment": "Inhibition of Avena sativa seed germination at 20 degC at 90 uM (reference value: 0%)", "format": "functional"}, "Avena sterilis [11]": {"system": "Avena sterilis", "experiment": "Effect on chlorophyll content in Avena sterilis assessed as chlorophyll dissipation rate at 20 degC and […] at 320 uM relative to control", "format": "ADME, organism-based", "details": "in vivo", "how_it_was_run": "as §1"}, "Triticum aestivum [12]": {"system": "Triticum aestivum", "experiment": "Inhibition of Triticum aestivum (wheat) seed germination at 20 degC at 60 uM (reference value: 0%)", "format": "functional"}, "Avena sterilis [13]": {"system": "Avena sterilis", "experiment": "Inhibition of Avena sterilis seed germination at 20 degC at 200 uM (reference value: 0%)", "format": "functional"}, "Avena sterilis [14]": {"system": "Avena sterilis", "experiment": "Inhibition of Avena sterilis seed germination at 20 degC at 80 uM (reference value: 0%)", "format": "functional"}, "Hordeum vulgare [15]": {"system": "Hordeum vulgare", "experiment": "Inhibition of Hordeum vulgare (barley) seed germination at 20 degC at 70 uM (reference value: 0%)", "format": "functional"}, "Avena fatua [16]": {"system": "Avena fatua", "experiment": "Phytotoxicity against Avena fatua root growth at 20 degC and 12 hr photoperiod at 1000 uM", "format": "organism-based", "details": "in vivo"}, "Avena fatua [17]": {"system": "Avena fatua", "experiment": "Inhibition of Avena fatua root growth at 20 degC and 12 hr photoperiod at > 51 uM", "format": "functional, organism-based", "how_it_was_run": "(§2)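 Pregerminated seeds were exposed in tubes to aqueous metabolite and kept in a growth chamber at 20 °C with a 12-h photoperiod. Main root length was measured after 120 h.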"}, "Triticum aestivum [18]": {"system": "Triticum aestivum", "experiment": "Phytotoxicity against Triticum aestivum (wheat) root growth at 20 degC and 12 hr photoperiod at 1000 uM", "format": "organism-based", "details": "in vivo"}, "Avena sativa [19]": {"system": "Avena sativa", "experiment": "Enhancement of Avena sativa root growth at 20 degC and 12 hr photoperiod at 10 to 30 uM", "format": "functional, organism-based", "how_it_was_run": "as §2"}, "Avena sterilis [20]": {"system": "Avena sterilis", "experiment": "Inhibition of Avena sterilis seed germination at 20 degC at 640 uM (reference value: 0%)", "format": "functional"}, "Avena fatua [21]": {"system": "Avena fatua", "experiment": "Inhibition of Avena fatua seed germination at 20 degC at 60 uM (reference value: 0%)", "format": "functional"}, "Avena fatua [22]": {"system": "Avena fatua", "experiment": "Enhancement of Avena fatua root growth at 20 degC and 12 hr photoperiod at 10 to 30 uM", "format": "functional, organism-based", "how_it_was_run": "as §2"}, "Triticum aestivum [23]": {"system": "Triticum aestivum", "experiment": "Inhibition of Triticum aestivum (wheat) seed germination at 20 degC at 80 uM (reference value: 0%)", "format": "functional"}, "Avena sativa [24]": {"system": "Avena sativa", "experiment": "Inhibition of Avena sativa seed germination at 20 degC at 80 uM (reference value: 0%)", "format": "functional"}, "Hordeum vulgare [25]": {"system": "Hordeum vulgare", "experiment": "Inhibition of Hordeum vulgare (barley) seed germination at 20 degC at 80 uM (reference value: 0%)", "format": "functional"}, "Hordeum vulgare [26]": {"system": "Hordeum vulgare", "experiment": "Inhibition of Hordeum vulgare (barley) seed germination at 20 degC at 100 uM (reference value: 0%)", "format": "functional"}, "Avena sterilis [27]": {"system": "Avena sterilis", "experiment": "Inhibition of Avena sterilis seed germination at 20 degC at 10 to 50 uM (reference value: 0%)", "format": "functional"}, "Avena sterilis [28]": {"system": "Avena sterilis", "experiment": "Inhibition of Avena sterilis seed germination at 20 degC at 60 uM (reference value: 0%)", "format": "functional"}, "Avena sterilis [29]": {"system": "Avena sterilis", "experiment": "Phytotoxicity against Avena sterilis root growth at 20 degC and 12 hr photoperiod at 1000 uM", "format": "organism-based", "details": "in vivo"}, "Avena sterilis [30]": {"system": "Avena sterilis", "experiment": "Enhancement of Avena sterilis root growth at 20 degC and 12 hr photoperiod at 10 to 30 uM", "format": "functional, organism-based", "how_it_was_run": "as §2"}, "Triticum aestivum [31]": {"system": "Triticum aestivum", "experiment": "Inhibition of Triticum aestivum (wheat) seed germination at 20 degC at 640 uM (reference value: 0%)", "format": "functional"}, "Triticum aestivum [32]": {"system": "Triticum aestivum", "experiment": "Inhibition of Triticum aestivum (wheat) seed germination at 20 degC at 320 uM (reference value: 0%)", "format": "functional"}, "Triticum aestivum [33]": {"system": "Triticum aestivum", "experiment": "Inhibition of Triticum aestivum (wheat) seed germination at 20 degC at 100 uM (reference value: 0%)", "format": "functional"}, "Avena fatua [34]": {"system": "Avena fatua", "experiment": "Inhibition of Avena fatua seed germination at 20 degC at 70 uM (reference value: 0%)", "format": "functional"}, "Avena fatua [35]": {"system": "Avena fatua", "experiment": "Inhibition of Avena fatua seed germination at 20 degC at 200 uM (reference value: 0%)", "format": "functional"}}, "note": "The source made the active and inactive calls. The calls are words filed in the database; no cut-off is given here."}
{"compound": "C[C@@H]1CCC(=O)/C=C/C(=O)O[C@H](C)CCC(=O)/C=C/C(=O)O1", "note": "[(8R,16R)-(-)-pyrenophorin]", "values": [{"measurement": "inhibition at 640 µM", "setting": "Avena fatua [1]", "value": 100, "unit": "%"}, {"measurement": "inhibition at 640 µM", "setting": "Hordeum vulgare [2]", "value": 100, "unit": "%"}, {"measurement": "inhibition at 90 µM", "setting": "Hordeum vulgare [3]", "value": 88.2, "unit": "%"}, {"measurement": "inhibition at 90 µM", "setting": "Triticum aestivum [4]", "value": 86.2, "unit": "%"}, {"measurement": "inhibition at 60 µM", "setting": "Avena sativa [5]", "value": 14.5, "unit": "%"}, {"measurement": "Ratio", "setting": "Avena fatua [6]", "value": 1.4}, {"measurement": "inhibition at 100 µM", "setting": "Avena sterilis [7]", "value": 96.8, "unit": "%"}, {"measurement": "inhibition at 90 µM", "setting": "Avena sterilis [8]", "value": 89.6, "unit": "%"}, {"measurement": "inhibition at 70 µM", "setting": "Avena sativa [9]", "value": 71.5, "unit": "%"}, {"measurement": "inhibition at 90 µM", "setting": "Avena sativa [10]", "value": 89, "unit": "%"}, {"measurement": "Ratio", "setting": "Avena sterilis [11]", "value": 1.4}, {"measurement": "inhibition at 60 µM", "setting": "Triticum aestivum [12]", "value": 12.4, "unit": "%"}, {"measurement": "inhibition at 200 µM", "setting": "Avena sterilis [13]", "value": 100, "unit": "%"}, {"measurement": "inhibition at 80 µM", "setting": "Avena sterilis [14]", "value": 84.4, "unit": "%"}, {"measurement": "inhibition at 70 µM", "setting": "Hordeum vulgare [15]", "value": 67.5, "unit": "%"}, {"measurement": "Activity", "setting": "Avena fatua [16]", "value": "Non-toxic"}, {"measurement": "inhibition", "setting": "Avena fatua [17]", "value": "Active"}, {"measurement": "Activity", "setting": "Triticum aestivum [18]", "value": "Non-toxic"}, {"measurement": "Activity", "setting": "Avena sativa [19]", "value": "Active"}, {"measurement": "inhibition at 640 µM", "setting": "Avena sterilis [20]", "value": 100, "unit": "%"}, {"measurement": "inhibition at 60 µM", "setting": "Avena fatua [21]", "value": 12.5, "unit": "%"}, {"measurement": "Activity", "setting": "Avena fatua [22]", "value": "Active"}, {"measurement": "inhibition at 80 µM", "setting": "Triticum aestivum [23]", "value": 81.4, "unit": "%"}, {"measurement": "inhibition at 80 µM", "setting": "Avena sativa [24]", "value": 82.6, "unit": "%"}, {"measurement": "inhibition at 80 µM", "setting": "Hordeum vulgare [25]", "value": 87.7, "unit": "%"}, {"measurement": "inhibition at 100 µM", "setting": "Hordeum vulgare [26]", "value": 95.4, "unit": "%"}, {"measurement": "inhibition (INH)", "setting": "Avena sterilis [27]", "value": 0, "unit": "%"}, {"measurement": "inhibition at 60 µM", "setting": "Avena sterilis [28]", "value": 15, "unit": "%"}, {"measurement": "Activity", "setting": "Avena sterilis [29]", "value": "Non-toxic"}, {"measurement": "Activity", "setting": "Avena sterilis [30]", "value": "Active"}, {"measurement": "inhibition at 640 µM", "setting": "Triticum aestivum [31]", "value": 100, "unit": "%"}, {"measurement": "inhibition at 320 µM", "setting": "Triticum aestivum [32]", "value": 98, "unit": "%"}, {"measurement": "inhibition at 100 µM", "setting": "Triticum aestivum [33]", "value": 90.8, "unit": "%"}, {"measurement": "inhibition at 70 µM", "setting": "Avena fatua [34]", "value": 69.9, "unit": "%"}, {"measurement": "inhibition at 200 µM", "setting": "Avena fatua [35]", "value": 97.9, "unit": "%"}]}
